From ChEMBL document CHEMBL1142013, “Tryptamine and homotryptamine-based sulfonamides as potent and selective inhibitors of 15-lipoxygenase” (Bioorg Med Chem Lett, 2005)
pIC50: −log10 of the molar value.

Assays:
[1] = target: T1, Polyunsaturated fatty acid 5-lipoxygenase (Homo sapiens, UniProt P09917); assay: Inhibitory concentration against human 5-lipoxygenase
T1 sequence (P09917 whole entry): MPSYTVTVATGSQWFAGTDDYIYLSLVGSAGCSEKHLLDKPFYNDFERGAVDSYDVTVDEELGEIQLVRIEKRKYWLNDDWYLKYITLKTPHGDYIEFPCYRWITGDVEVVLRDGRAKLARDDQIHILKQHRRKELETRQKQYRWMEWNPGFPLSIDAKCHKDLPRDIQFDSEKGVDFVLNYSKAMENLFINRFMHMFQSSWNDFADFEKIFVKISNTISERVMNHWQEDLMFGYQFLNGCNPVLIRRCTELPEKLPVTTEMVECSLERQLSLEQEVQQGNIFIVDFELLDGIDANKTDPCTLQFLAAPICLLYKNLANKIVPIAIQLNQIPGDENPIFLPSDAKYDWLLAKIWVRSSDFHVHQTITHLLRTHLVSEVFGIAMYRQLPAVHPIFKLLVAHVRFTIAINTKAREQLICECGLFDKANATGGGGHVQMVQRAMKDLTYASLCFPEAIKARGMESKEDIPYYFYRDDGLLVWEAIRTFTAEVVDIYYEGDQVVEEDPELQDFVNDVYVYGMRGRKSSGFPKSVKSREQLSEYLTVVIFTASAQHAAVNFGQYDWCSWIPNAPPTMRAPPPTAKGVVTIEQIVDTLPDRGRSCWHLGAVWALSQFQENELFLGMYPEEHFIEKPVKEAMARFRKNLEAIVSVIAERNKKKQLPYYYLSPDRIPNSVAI
In short: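 Recombinant human 5-LO enzyme. Inhibition was followed by oxidation of arachidonic acid as the substrate. IC50 values were determined.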

[2] = target: T2, Polyunsaturated fatty acid lipoxygenase ALOX15 (Oryctolagus cuniculus, UniProt P12530); assay: Inhibitory concentration against rabbit reticulocyte 15-lipoxygenase with substrate arachidonic acid
T2 sequence (P12530 whole entry): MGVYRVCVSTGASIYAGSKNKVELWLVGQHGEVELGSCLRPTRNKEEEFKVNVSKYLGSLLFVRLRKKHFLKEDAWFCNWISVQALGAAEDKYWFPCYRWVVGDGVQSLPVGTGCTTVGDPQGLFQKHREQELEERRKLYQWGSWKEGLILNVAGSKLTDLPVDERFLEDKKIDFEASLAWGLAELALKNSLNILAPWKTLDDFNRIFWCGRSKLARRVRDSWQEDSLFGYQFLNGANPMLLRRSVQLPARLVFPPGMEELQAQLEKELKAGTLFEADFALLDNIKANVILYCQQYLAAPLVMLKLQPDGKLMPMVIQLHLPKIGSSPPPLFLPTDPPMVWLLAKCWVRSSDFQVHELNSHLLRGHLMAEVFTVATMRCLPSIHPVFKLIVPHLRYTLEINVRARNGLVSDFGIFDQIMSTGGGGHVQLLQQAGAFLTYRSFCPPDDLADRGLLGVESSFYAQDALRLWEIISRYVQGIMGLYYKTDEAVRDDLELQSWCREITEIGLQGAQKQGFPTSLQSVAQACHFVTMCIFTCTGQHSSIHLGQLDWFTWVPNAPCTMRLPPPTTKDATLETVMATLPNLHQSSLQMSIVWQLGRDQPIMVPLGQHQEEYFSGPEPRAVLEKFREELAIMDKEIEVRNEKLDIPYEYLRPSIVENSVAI
In short: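 Purified rabbit reticulocyte 15-LO, isolated from phenylhydrazine-treated rabbits, with arachidonic acid as the substrate. IC50 comes from a colorimetric read-out in which the 15-HPETE product oxidizes Fe²⁺ under mildly acidic conditions. Many values were also verified by the spectrophotometric diene-formation rate (A₂₃₄).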

[3] = target: T2, Polyunsaturated fatty acid lipoxygenase ALOX15; assay: Inhibitory concentration against isolated rabbit reticulocyte 15-lipoxygenase measured in the presence of linoleic acid
In short: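 15-LO was purified from reticulocytes of phenylhydrazine-treated rabbits. Linoleic acid was the substrate. In a colorimetric assay, the 13-HPODE product oxidizes Fe²⁺ under mildly acidic conditions, and IC50 is derived from this. Many values were also checked spectrophotometrically by the rate of diene formation (A₂₃₄).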

[4] = target: T3, Polyunsaturated fatty acid lipoxygenase ALOX12 (Homo sapiens, UniProt P18054); assay: Inhibitory concentration against human platelet-derived 12-lipoxygenase
T3 sequence (P18054 whole entry): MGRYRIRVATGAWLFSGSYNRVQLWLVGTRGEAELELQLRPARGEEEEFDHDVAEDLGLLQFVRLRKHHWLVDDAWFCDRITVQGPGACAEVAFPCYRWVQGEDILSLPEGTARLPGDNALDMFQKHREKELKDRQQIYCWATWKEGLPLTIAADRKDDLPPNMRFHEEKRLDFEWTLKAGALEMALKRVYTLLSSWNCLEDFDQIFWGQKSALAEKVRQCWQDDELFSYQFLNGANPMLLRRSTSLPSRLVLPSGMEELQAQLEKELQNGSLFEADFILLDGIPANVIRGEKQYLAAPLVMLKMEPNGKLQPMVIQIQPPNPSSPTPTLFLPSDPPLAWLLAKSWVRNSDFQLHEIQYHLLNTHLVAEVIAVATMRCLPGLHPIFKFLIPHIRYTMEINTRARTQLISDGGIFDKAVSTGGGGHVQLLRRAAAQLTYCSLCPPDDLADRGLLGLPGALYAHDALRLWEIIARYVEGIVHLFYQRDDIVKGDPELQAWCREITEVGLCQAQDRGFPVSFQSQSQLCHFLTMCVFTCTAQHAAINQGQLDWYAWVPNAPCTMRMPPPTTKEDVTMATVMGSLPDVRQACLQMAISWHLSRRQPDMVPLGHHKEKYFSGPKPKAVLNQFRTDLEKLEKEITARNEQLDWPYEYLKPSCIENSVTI

| Structure (SMILES) | pIC50 [1] | pIC50 [2] | pIC50 [3] | pIC50 [4] |
| --- | --- | --- | --- | --- |
| Cc1ccc(S(=O)(=O)NCCc2c(-c3cc4ccccc4o3)[nH]c3ccccc23)cc1 | < 5.00 | 7.11 | 8.00 | < 5.00 |
| CCCCCc1ccc(S(=O)(=O)NCCc2c(-c3ccccc3)[nH]c3ccccc23)cc1 | < 5.52 | 6.85 | 7.21 | < 5.00 |
| CCCCCc1ccc(S(=O)(=O)NCCc2c(-c3ccc(OC)cc3)[nH]c3ccccc23)cc1 | 5.05 | 6.79 | 7.43 | < 5.00 |
